Here are results for 48 sequences from the EternaBench riboswitch data.

The series has as its system MS2 coat protein. Put plainly: apparent Kd, MS2 coat protein; higher = weaker binding; RNA-MaP array; FMN 200 µM where present. Put shortly: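 Green signal was scaled to red-channel RNA signal and control-cluster median Fmax, and the apparent Kd was taken as the median of filtered per-cluster binding-curve fits. The binding series used SNAP-549-labelled MS2 coat protein from 0.7 or 1.5 nM, doubling to 3 µM, on designs transcribed by stalled E. coli RNA polymerase on Illumina sequencing-chip clusters. Each series ran without and then with constant ligand in 100 mM Tris-HCl pH 7.5, 80 mM KCl, 4 mM MgCl2, BSA, DTT, yeast tRNA and Tween-20.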

[1] abbreviates: designed as: ON switch for flavin mononucleotide, no ligand.
[2] abbreviates: ligand present: flavin mononucleotide, designed as: ON switch for flavin mononucleotide.
Where [3] appears, read: designed as: OFF switch for flavin mononucleotide, no ligand.
[4] abbreviates: ligand present: flavin mononucleotide, designed as: OFF switch for flavin mononucleotide.

“AUAAAUAUAGCGAUAUGAUCGAGAGAUCAUGUCGCUAAUGUUAGAAGGACAUGAGGAUCACCCAUGUAGGAUAUGGGAGUAUGA”: the “apparent Kd” value under setting [1] was 197 nM and the “apparent Kd” value under setting [2] was 86 nM.

As to “GGUGAGAGCAAGGAUAUGCAGAAGUGAGAAAGUGCAGAAGGUGCUACAUGAGGAUCACCCAUGUUGGAUGUGUU”, the “apparent Kd” value under setting [3] turned out to be 37.1 nM and the “apparent Kd” value under setting [4] was determined as 49.1 nM.

On to “AUACCUUAUGAGAAGGCGAUCAUGAAACAUGAUCGAGGAUAUCAUGUAAACAUGAGGAUCACCCAUGUAUGGGUAUUAUGGUAA”, for which the “apparent Kd” value runs as follows: under setting [1], 26.5 nM; under setting [2], 9.1 nM.

As to “UGAGCCUCGUGAGGAUAUACAUGAGGAUCACCCAUGUAAAUGGAAUAACGGAGGAAACUCCGAAUGUAGAAGGCACGAGGCUCA”, the “apparent Kd” value runs as follows: under setting [3], 81.3 nM; under setting [4], 840 nM.

With “AGCUAGUCAGGAUAUACGAAAAUGUCAGAAGCUGAGAAGGGACAUGAGGAUCACCCAUGUAGAAGGGACUAGCA”, the “apparent Kd” value was found to be 57.5 nM under setting [3] and 299 nM under setting [4].

On to “GGAGCCGGUACUGAGGAUAUUCAUAUUAAAACAUGAGGAUCACCCAUGUAGGCCAGAAGGCCUUGGGAGAAGGCAGAUCGGCUCC”, for which the “apparent Kd” value reads like this: under setting [1], 408 nM; under setting [2], 25.9 nM.

For the sequence “GUGGACUACGUAGGAUAUGUAGGAUAUUCCUACAUGAGGAUCACCCAUGUUAGCAUGGAAGAAGGACAGAAGGACGUGGUCCAG”, the “apparent Kd” value runs as follows: under setting [1], 1130 nM; under setting [2], 16 nM.

As to “UAAGUCUAAUGAGGAUAUCGUAAUGAAACAUUAUGAGAAGGCAUACAAUCAUGAGGACAUGAGGAUCACCCAUGUUGUGACCAU”, the “apparent Kd” value under setting [1] came out at 33.6 nM and the “apparent Kd” value under setting [2] was determined as 16.2 nM.

Regarding “AACCAACAUGAGGAUCACCCAUGUCAACCCAAGGCAGGAUAUGCGAGAAUAACAAUGGGAGCAGAAGGGCCGACCU”, the “apparent Kd” value is 110 nM under setting [1] and 54.9 nM under setting [2].

Turning to “GGGUAACAUGAGGAUCACCCAUGUGAGGAUAUUCUAGGGAUGGAAGCUCGGCCGGCCAGGAGAAGGUACUAAAG”, the “apparent Kd” value under setting [3] is 44 nM and the “apparent Kd” value under setting [4] stood at 48 nM.

Consider “ACAUGAUCAGGAUAUACAUGAGGAUCACCCAUGUAUAUAAAAAAAAAACUUUCUUCAUGUAGAAGGGAUCUUGU”, for which the “apparent Kd” value runs as follows: under setting [3], 16.6 nM; under setting [4], 26.3 nM.

Take “GGAUAGGACAGAGGAUAUACGUGCUAGAGAUACUAGCAAAUAAUCCUUACAUGAGGAUCACCCAUGUAGAAGGCUGUCCUAUCG”: the “apparent Kd” value runs as follows: under setting [3], 20.2 nM; under setting [4], 48 nM.

Regarding “AUAAUGUAAGGAUAUCAGUCGACUAGCUGCGGCUAGUCGACUGAGAAGGUACAUGAGGAUCACCCAUGUGUUCC”, the “apparent Kd” value under setting [3] is 133 nM and the “apparent Kd” value under setting [4] was found to be 868 nM.

In the case of “CUCAAACAUGAGGAUCACCCAUGUGUUGUCGUGGGAGGAUAUCCCGGUUCGGUGGCGUCGGGAGAAGGCCUAUGUC”, the “apparent Kd” value was 68 nM under setting [1] and 35 nM under setting [2].

Regarding “CCAUCGUGUGUGAGGAUAUGCUGGUCCUUGGAUCAGCAGAAGGCACAUGAGGAUCACCCAUGUGAAUACGAUGG”, the “apparent Kd” value is, setting by setting: under setting [3], 16.3 nM; under setting [4], 29.5 nM.

On to “UUUGGGUGGCUGGAGGAUAUUCGAGUGGUUACAUGAGGAUCACCCAUGUGUCGCGCGGUACGCGAGGAGAAGGCUGGCGGCCGUU”, for which the “apparent Kd” value came to 79.7 nM under setting [1] and 37 nM under setting [2].

With “CGUAACUACAUAGGAUAUUGAUACAUGAGGAUCACCCAUGUUAUAGGGAUUAGUAUAAUAUUAAGCAAGAAGGAUGAAGUUACG”, the “apparent Kd” value under setting [1] came to 23.4 nM and the “apparent Kd” value under setting [2] was found to be 14.8 nM.

On to “UCAUGACAUGAGGAUCACCCAUGUCAGGAUAUCUACAGAACCUCAUGUAAAAAACUGUAGAGAAGGGAUAUGAA”, for which the “apparent Kd” value was 22 nM under setting [3] and 25 nM under setting [4].

On to “AUGGACAGCAUAGACACAUAGUAACGAGAAGGUACACAUGAGGAUCACCCAUGUACAGUCAGAAGUAAGGAUAUUGAAUGGUAG”, for which the “apparent Kd” value by setting is: under setting [1], 36.4 nM; under setting [2], 27.4 nM.

For “AGUGUCAUCGAGAAGGCCUCAACAUGAGGAUCACCCAUGUUGCAAAAUGGGAGGAUAUCGCGCGCAAAACUACGUUUCGUAGCA”, the “apparent Kd” value is 30.5 nM under setting [1] and 11.4 nM under setting [2].

As for “CCUGUGUAAGGAUAUGACAAUGGUAUCUUCGGAUACCAUUGUCAGAAGGUACAUGAGGAUCACCCAUGUAACAC”, the “apparent Kd” value under setting [3] came out at 15 nM and the “apparent Kd” value under setting [4] amounted to 30.4 nM.

Turning to “GCCGGUUCCCUAGGAUAUGUACAUGAGGAUCACCCAUGUGCCUCUAGAGCCGGAACAGGGCAUGUACAGAAGGAGGGUCGACCC”, the “apparent Kd” value under setting [4] is 8.03 nM.

Consider “GACUUGCAGCUAGGAUAUGGGCGAUCACAUGAGGAUCACCCAUGUCAACAUCAAAACAAGAUUAACCAGAAGGAGCCGCGGGCU”, for which the “apparent Kd” value under setting [1] came out at 17.3 nM and the “apparent Kd” value under setting [2] was found to be 63.9 nM.

Turning to “AAAGUGUCAGGAUAUGCGAAGGCAUCUGACAGAUGAGGAUCGCAGAAGGGACAUGAGGAUCACCCAUGUAAAAA”, the “apparent Kd” value reads like this: under setting [3], 45.2 nM; under setting [4], 122 nM.

As for “UUCCAACAUGAGGAUCACCCAUGUCGGAAGCAUUAAGGAUAUGGGCGGCCGGUGGCUGAACCAGAAGGUAAGCCAG”, the “apparent Kd” value reads like this: under setting [1], 15.3 nM; under setting [2], 18.1 nM.

As for “AGCAAAAUAAGCAAGGAUAUGUAAUUUGGCACAUGAGGAUCACCCAUGUCAAUCCAUUUUUUUGAACAGAAGGUGCAUUUUUUUU”, the “apparent Kd” value worked out at 38.2 nM under setting [1] and 32.1 nM under setting [2].

As to “CCGCAAAUGUAGGAUAUCGUAUCGGAUACGAUACGAGAAGGGCAUACAUGAGGAUCACCCAUGUGUCCUAGCGG”, the “apparent Kd” value is, setting by setting: under setting [3], 14.6 nM; under setting [4], 15.7 nM.

Regarding “UCAGUAGAGUCAGGAUAUACGAAAGGCGAUCCAUACAUGAGGAUCACCCAUGUAGAAGGGACUCUACUGUAAGUCGGAAACGAC”, the “apparent Kd” value is, setting by setting: under setting [3], 309 nM; under setting [4], 21.9 nM.

Take “GGAUCCAACACAGGAUAUGCUGGACUUUGUCCAGCAGAAGGGUGAAGAACAUGAGGAUCACCCAUGUGGAUCCAUAUAUUUAAU”: the “apparent Kd” value was found to be 483 nM under setting [1] and 42.4 nM under setting [2].

On to “GCAAAGCCUGACAUGAGGAUCACCCAUGUUAGAUUGUUAUGUCAGGAUAUUGUCUAGAAACUAGACAAGAAGGGAUGCUUUGCA”, for which the “apparent Kd” value reads like this: under setting [1], 463 nM; under setting [2], 27.3 nM.

For the sequence “GUCAGCUCGUGAGGAUAUACAUGUGCUGGAUACAGCACUAUUAAAUUCACAUGAGGAUCACCCAUGUAGAAGGCACGAGCUGAU”, the “apparent Kd” value runs as follows: under setting [3], 15.6 nM; under setting [4], 17.8 nM.

As to “CAUUUACAUGAGGAUCACCCAUGUGAGGAUAUGGAAUGGUUCAUUGUCUGACCUCCUUCUAGAAGGCACAUCUC”, the “apparent Kd” value is, setting by setting: under setting [3], 29.6 nM; under setting [4], 30.5 nM.

Take “GGCAUACAUGAGGAUCACCCAUGUUCAACCUAGAUAGGAUAUGGGCCUCUUGUAUUAGGCCCAGAAGGAUCUGUAA”: the “apparent Kd” value runs as follows: under setting [1], 103 nM; under setting [2], 29.6 nM.

As to “CCGGAAUCCUAGGAUAUGCUAGACGAAAGUCUAGCAGAAGGAGGAACAUGAGGAUCACCCAUGUGUCCUACCGG”, the “apparent Kd” value reads like this: under setting [3], 18.6 nM; under setting [4], 25 nM.

On to “CCAGCCCGUGCAGGAUAUACAUGAGGAUCACCCAUGUAGGAGAAUCCGCCGGUAGAAGGGUACGGACGGGCGUCUGACGCUUGU”, for which the “apparent Kd” value under setting [3] is 5.87 nM and the “apparent Kd” value under setting [4] was 6.33 nM.

Take “GGUGCGUUUGUGAGGAUAUGCUGGUCCUUGGUUCUGCAGAAGGCACAUGAGGAUCACCCAUGUGGUGUCGUACC”: the “apparent Kd” value reads like this: under setting [3], 77 nM; under setting [4], 162 nM.

On to “GGGUACAUCGGAGGAUAUCAUGUAAAUACAUGAGGAUCACCCAUGUCGAUGGAGACAUCGGAGAUUGAGAAGGCCGAUGUACAG”, for which the “apparent Kd” value is, setting by setting: under setting [1], 146 nM; under setting [2], 8.38 nM.

In the case of “GCGUUUUAUGCAGGAUAUUGUAAUUUAUUACUACAAGAAGGGCAAUACAUGAGGAUCACCCAUGUCAGCAUGGUAUUAAAGUUC”, the “apparent Kd” value under setting [3] stood at 37.6 nM and the “apparent Kd” value under setting [4] is 42.8 nM.

As for “AUCAGCUCGUCAGGAUAUACGUCACUGCGUCAGCAGUGUGGUAAGAUCACAUGAGGAUCACCCAUGUAGAAGGGACGAGCUGGU”, the “apparent Kd” value reads like this: under setting [3], 14.4 nM; under setting [4], 239 nM.

On to “UAGAUGGGAGGAUAUGCGUAGAUACGGAUUCGUGUGGUGCUACAUGAGGAUCACCCAUGUAGAAGGCCCGUCUU”, for which the “apparent Kd” value runs as follows: under setting [3], 12.8 nM; under setting [4], 18.6 nM.

Regarding “UUAAUUCGAAACAUGAGGAUCACCCAUGUGUUGUGGUUAAUAUAGGAUAUGAGGAUACUUUUUUGUCAGAAGGAUGAUGGUACU”, the “apparent Kd” value runs as follows: under setting [1], 11.8 nM; under setting [2], 10.8 nM.

With “AUGCUUUAUGUAGGAUAUUCAAACAAAGAGAAUGGAGAAGGACAUGAGGAUCACCCAUGUAGAAUGAUGUUAGAUAUCAUAUAU”, the “apparent Kd” value came out at 16.3 nM under setting [3] and 14.4 nM under setting [4].

Turning to “UUUUUACUUGCAGGAUAUGGAGACAUGAGGAUCACCCAUGUAUGAGGAGCUAAAUUAUGCUGUGGCCAGAAGGGUAUUGUUCUU”, the “apparent Kd” value is, setting by setting: under setting [1], 66.6 nM; under setting [2], 58.8 nM.

As to “GAAUGAGAGCAGGAUAUCUUAUAAUUGUAUGAAAGAGAAGGGCUCACAUGAGGAUCACCCAUGUGGUCCUAGAU”, the “apparent Kd” value under setting [3] is 42 nM and the “apparent Kd” value under setting [4] came to 299 nM.

As for “ACGAAACAUGAGGAUCACCCAUGUGAGGAUAUGUAAAUACUAGACAAAUAACAGAAAAACAGAAGGCACUCAGA”, the “apparent Kd” value was 24.3 nM under setting [3] and 22 nM under setting [4].

Turning to “UCGAGCAGGGAAUGGACGCUGAAGUAGGAUAUCCGCGUGGCCGUCCACAUGAGGAUCACCCAUGUGGAGAAGGGCUACAGCGAA”, the “apparent Kd” value is, setting by setting: under setting [3], 5.5 nM; under setting [4], 5.63 nM.

Regarding “UUGAUUAUACAAGGAUAUCAAUUGUAUACAAGUCUUACAUGAGGAUCACCCAUGUUAAAUUUUUUUGAGAAGGUGUGUUGUCAG”, the “apparent Kd” value reads like this: under setting [1], 33.9 nM; under setting [2], 28.5 nM.

“CCUUUGUCAGGAUAUCAGUACAGGUCGAGUUUAGACCUGUUUGAGAAGGGACAUGAGGAUCACCCAUGUAAAAC”: the “apparent Kd” value under setting [3] was found to be 125 nM and the “apparent Kd” value under setting [4] came to 161 nM.
